Calls of active or inactive are those of the source. No cut-off for these calls is given here.
Legend:
Nucleic Acid [1] = assay: Binding affinity to AATT DNA by SPR analysis; type: nucleic-acid assay
How it was run: (§1)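 Biosensor analysis against three immobilized DNA hairpin duplexes in degassed MES buffer (10 mM MES, 1 mM EDTA, 92 mM NaCl, 0.0005% v/v P20, pH 6.25) at 25 °C. A ligand concentration series was injected at 20 μL/min for 5 min, then dissociated for 5 min, with NaCl/NaOH regeneration. K was fitted from steady-state RU versus free ligand using a two-site binding equation.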

Nucleic Acid [2] = assay: Binding affinity to poly(dA).poly(dT) DNA in MES buffer assessed as change in melting temperature by thermal denaturation assay; type: nucleic-acid assay
Nucleic Acid [3] = assay: Binding affinity to Salmon sperm DNA in phosphate buffer assessed as change in melting temperature by thermal denaturation assay; type: nucleic-acid assay; conditions: Salmonidae
How it was run: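 UV melting of salmon sperm DNA (150 μM base) with compound (15 μM), giving a compound:base ratio of 0.1, in 10 mM sodium phosphate buffer at pH 7. Absorbance at 260 nm was followed from 20 to 90 °C at 1 °C/min, collecting five points per °C, in a 1 cm quartz cell.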

Nucleic Acid [4] = assay: Binding affinity to poly(dA.dT)2 DNA in phosphate buffer assessed as change in melting temperature by thermal denaturation assay
Nucleic Acid [5] = assay: Binding affinity to (GC)4 DNA by SPR analysis; type: nucleic-acid assay; how it was run: as §1
Nucleic Acid [6] = assay: Binding affinity to (AT)4 DNA by SPR analysis; type: nucleic-acid assay; how it was run: as §1
Nucleic Acid [7] = assay: Binding affinity to DNA assessed as large induced CD signal at 0.5 mM by circular dichroism study; type: nucleic-acid assay
Nucleic Acid [8] = assay: Binding affinity to poly(dA.dT)2 DNA assessed as large induced CD signal at 0.5 mM by circular dichroism study; type: nucleic-acid assay
Nucleic Acid [9] = assay: Binding affinity to poly(dA.dT)2 DNA in phosphate buffer by ITC analysis; type: nucleic-acid assay
How it was run: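 Calorimetric titration at 25 °C of 2.48 mM compound in 10 mM phosphate buffer into poly(dA·dT)2 in the cell (2 mM). There were 29 injections, spaced 300 s apart. Heat per injection was obtained by integrating the power peak area over time.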

| Structure (SMILES) | K (Nucleic Acid [1]) | Activity (Nucleic Acid [2]) | ΔTm (Nucleic Acid [3]) | Activity (Nucleic Acid [4]) | K (Nucleic Acid [5]) | K (Nucleic Acid [6]) | ΔTm (Nucleic Acid [4]) | Activity (Nucleic Acid [7]) | Activity (Nucleic Acid [8]) | K (Nucleic Acid [9]) |
| --- | --- | --- | --- | --- | --- | --- | --- | --- | --- | --- |
| N=C(N)Nc1ccc(NC(=O)c2ccc(N)cc2)cc1 | – | inactive | 1 °C | inactive | – | – | – | – | – | – |
| O=C(Nc1ccc(NC2=NCCN2)cc1)c1ccc(NC2=NCCN2)cc1 | 93.7 ×10⁵ /M | – | 12.5 °C | – | < 1 ×10⁵ /M | 47.7 ×10⁵ /M | 29 °C | Active | Active | 4.9 ×10⁵ /M |
| Nc1ccc2cc3ccc(N)cc3nc2c1 | 5.7 ×10⁵ /M | – | – | – | 6.5 ×10⁵ /M | 12.2 ×10⁵ /M | – | – | – | – |

Results, then the molecule that gave them:

| K (Nucleic Acid [1]) | Activity (Nucleic Acid [2]) | ΔTm (Nucleic Acid [3]) | Activity (Nucleic Acid [4]) | K (Nucleic Acid [5]) | K (Nucleic Acid [6]) | ΔTm (Nucleic Acid [4]) | Activity (Nucleic Acid [7]) | Activity (Nucleic Acid [8]) | K (Nucleic Acid [9]) | Structure (SMILES) |
| --- | --- | --- | --- | --- | --- | --- | --- | --- | --- | --- |
| 2.7 ×10⁵ /M | – | – | – | – | – | – | – | – | – | N=C(N)Nc1ccc(C(=O)c2ccc(N=C3NCCN3)cc2)cc1 |
| – | inactive | 2 °C | inactive | – | – | – | – | – | – | Nc1ccc(C(=O)Nc2ccc(NC3=NCCN3)cc2)cc1 |
| 71 ×10⁵ /M | – | 11 °C | – | < 1 ×10⁵ /M | 18 ×10⁵ /M | 20 °C | Active | Active | – | N=C(N)Nc1ccc(NC(=O)c2ccc(NC(=N)N)cc2)cc1 |
| 6.4 ×10⁵ /M | – | – | – | < 1 ×10⁵ /M | – | – | – | – | – | N=C(N)Nc1ccc(Nc2ccc(N=C3NCCN3)cc2)cc1 |
| – | – | 10 °C | – | – | – | 26.1 °C | Active | Active | 1.54 ×10⁵ /M | N=C(N)Nc1ccc(NC(=O)c2ccc(NC3=NCCN3)cc2)cc1 |
